Experimental data gathered from unrelated publications.
Compare with care: the assays were run in different laboratories.
Target: Vascular endothelial growth factor receptor 3 (FLT4, Homo sapiens, UniProt P35916)

CC(=O)c1c(NS(C)(=O)=O)c2cc(-c3ccc(Cl)cc3)c(-c3ccc(Cl)cc3Cl)nc2n(C)c1=O — remaining binding (cell-free assay, competition with immobilised ligand; 1 µM): 100%
Nc1ncc2c(n1)-c1c([nH]c3ccc(C#CC4CC4)cc13)CCCC2 — remaining binding (binding, competition with immobilised ligand; 1 µM): 100%
CCS(=O)(=O)c1cc2cc(C[C@](O)(CC(C)(C)c3ccc(F)cc3C(N)=O)C(F)(F)F)[nH]c2cn1 — remaining binding (cell-free assay, competition with immobilised ligand; 1 µM): 95%
Cc1cnn2ncc(-c3ccnc(N(C)C)n3)c2c1 — remaining binding (binding; 1 µM): 100%
CC(C)CC(=O)N1CCc2nc(-c3ccc(Br)cc3)nc(N(C)Cc3ccccc3)c2C1 — remaining binding (cell-free assay, competition with immobilised ligand; 0.1 µM): 100%
O=C(c1ccc(Nc2ncc(Cl)c(-c3ccc(Cl)s3)n2)cc1)N1CCC(N2CCCC2)CC1 — remaining binding (binding, competition with immobilised ligand; 1 µM): 0.15%
N#Cc1ccc(Nc2ccc3[nH]c(=O)[nH]c3c2)c(Cl)c1 — remaining binding (cell-free assay, competition with immobilised ligand; 1 µM): 100%
O=C(c1ccc(Nc2nccc(-c3cc4ccccc4s3)n2)cc1)N1CCC(N2CCCC2)CC1 — remaining binding (binding, competition with immobilised ligand; 1 µM): 30%
N[C@@H]1CCN(c2nccc(-c3cnn4ncccc34)n2)C1 — remaining binding (binding; 1 µM): 100%
CNCc1ccccc1-c1csc([C@H](C)Nc2nc(C)nc3cc(OC)c(OC)cc23)c1 — remaining binding (cell-free assay, competition with immobilised ligand; 1 µM): 100%
c1cncc(-c2cccc(Nc3nccc(NC4CCCCC4)n3)c2)c1 — remaining binding (binding, competition with immobilised ligand; 10 µM): 18%
O=C(NCCCN1CCOCC1)c1ccc(Nc2ncc(Cl)c(-c3ccc(Cl)s3)n2)cc1 — remaining binding (binding, competition with immobilised ligand; 1 µM): 0.7%
FC(F)(F)Oc1cccc(-c2cnc3ccc(-c4ccncc4)nn23)c1 — remaining binding (cell-free assay, competition with immobilised ligand; 5 µM): 84%
COc1cnc(Nc2cccc(S(N)(=O)=O)c2)nc1N1CCN(c2ccccc2)CC1 — remaining binding (binding, competition with immobilised ligand; 1 µM): 85%
C[C@@H]1CCN(c2nccc(-c3cnn4ncccc34)n2)C1 — remaining binding (binding; 1 µM): 100%
CCN(CC)CCCCNc1ncc2cc(-c3cc(OC)cc(OC)c3)c(NC(=O)NC(C)(C)C)nc2n1 — remaining binding (cell-free assay, competition with immobilised ligand; 1 µM): 6%
CN(C)c1nccc(-c2cnc3ncccn23)n1 — remaining binding (binding; 1 µM): 88%
Cc1nc(C2CCN(C(=O)c3ccc(OC(F)(F)F)cc3N)CC2)c2ncc(N3CCN(C)CC3)cc2n1 — remaining binding (cell-free assay, competition with immobilised ligand; 1 µM): 75%
CN(C)c1nccc(-c2cnn3ncccc23)n1 — remaining binding (binding; 1 µM): 100%
O=C(NCC1CCOCC1)c1n[nH]cc1NC(=O)c1c(F)cccc1F — remaining binding (binding, competition with immobilised ligand; 1 µM): 95%
CCCOc1ccc([C@@H]2[C@@H](C(=O)O)[C@H](c3ccc4c(c3)OCO4)CN2CC(=O)Nc2c(CC)cccc2CC)cc1 — remaining binding (cell-free assay, competition with immobilised ligand; 1 µM): 100%
c1cnn2ncc(-c3ccnc(N4CCC45COC5)n3)c2c1 — remaining binding (binding; 1 µM): 92%
